Source: ChEMBL document CHEMBL1687714, “Genetic analysis of fenhexamid-resistant field isolates of the phytopathogenic fungus Botrytis cinerea” (Antimicrob Agents Chemother, 2008)
Values after ≈ are worked out from the molar mass of the structure shown. Active and inactive are the calls of the source. The rule behind the calls is not given here.

Key:
[1] = system: Botrytis cinerea; assay: Antifungal activity against fenhexamid-senistive Botrytis cinerea SAS405 assessed as inhibition of germ tube elongation after 24 hrs; type: functional, organism-based; details: SAS405, 24 h
[2] = system: Botrytis cinerea; assay: Antifungal activity against HydR3 deficient Botrytis cinerea 453 harboring TELerg N369D mutant at 1 ug/ml relative to wild-type; type: functional, organism-based
Method in brief: (§1)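 In the dominance test, the recipient strains 453b and 286 were transformed with different erg27 alleles. Spores of the transformants were grown on YSS medium containing fenhexamid at different concentrations and 50 µg ml–1 hygromycin B. Parental strains were grown without hygromycin. Growth was scored after 7 days at 21°C.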

[3] = system: Botrytis cinerea; assay: Antifungal activity against moderately to slightly fenhexamid-resistant Botrytis cinerea 57 assessed as inhibition of germ tube elongation after 24 hrs; type: functional, organism-based; details: Botrytis cinerea, 57, 24 h
[4] = system: Botrytis cinerea; assay: Antifungal activity against highly fenhexamid-resistant Botrytis cinerea 1837 assessed as inhibition of germ tube elongation after 24 hrs; type: functional, organism-based; details: Botrytis cinerea, 1837, 24 h
[5] = system: Botrytis cinerea; assay: Antifungal activity against moderately to slightly fenhexamid-resistant Botrytis cinerea 452 assessed as inhibition of germ tube elongation after 24 hrs; type: functional, organism-based; details: Botrytis cinerea, 452, 24 h
[6] = system: Botrytis cinerea; assay: Antifungal activity against highly fenhexamid-resistant Botrytis cinerea 214 assessed as inhibition of mycelium growth measured over 5 days; type: functional, organism-based; details: Botrytis cinerea, 214, 120 h
[7] = system: Botrytis cinerea; assay: Antifungal activity against moderately to slightly fenhexamid-resistant Botrytis cinerea 452 assessed as inhibition of mycelium growth measured over 5 days; type: functional, organism-based; details: Botrytis cinerea, 452, 120 h
[8] = system: Botrytis cinerea; assay: Antifungal activity against highly fenhexamid-resistant Botrytis cinerea 214 assessed as inhibition of germ tube elongation after 24 hrs; type: functional, organism-based; details: Botrytis cinerea, 214, 24 h
[9] = system: Botrytis cinerea; assay: Antifungal activity against HydR3 deficient Botrytis cinerea 453 harboring TELerg N369D mutant at 10 ug/ml relative to wild-type; type: functional, organism-based; method in brief: as §1
[10] = system: Botrytis cinerea; assay: Antifungal activity against highly fenhexamid-resistant Botrytis cinerea 264 assessed as inhibition of mycelium growth measured over 5 days; type: functional, organism-based; details: Botrytis cinerea, 264, 120 h
[11] = system: Botrytis cinerea; assay: Antifungal activity against highly fenhexamid-resistant Botrytis cinerea 05-AVB assessed as inhibition of mycelium growth measured over 5 days; type: functional, organism-based; details: 120 h
[12] = system: Botrytis cinerea; assay: Antifungal activity against moderately to slightly fenhexamid-resistant Botrytis cinerea 221 assessed as inhibition of mycelium growth measured over 5 days; type: functional, organism-based; details: Botrytis cinerea, 221, 120 h
[13] = system: Botrytis cinerea; assay: Antifungal activity against highly fenhexamid-resistant Botrytis cinerea 440a assessed as inhibition of mycelium growth measured over 5 days; type: functional, organism-based; details: 120 h
[14] = system: Botrytis cinerea; assay: Antifungal activity against fenhexamid-senistive Botrytis cinerea SAS405 assessed as inhibition of mycelium growth measured over 5 days; type: functional, organism-based; details: SAS405, 120 h
[15] = system: Botrytis cinerea; assay: Antifungal activity against moderately to slightly fenhexamid-resistant Botrytis cinerea 05-ABA assessed as inhibition of mycelium growth measured over 5 days; type: functional, organism-based; details: 120 h
[16] = system: Botrytis cinerea; assay: Antifungal activity against highly fenhexamid-resistant Botrytis cinerea 520a assessed as inhibition of mycelium growth measured over 5 days; type: functional, organism-based; details: 120 h
[17] = system: Botrytis cinerea; assay: Antifungal activity against highly fenhexamid-resistant Botrytis cinerea 05-221 assessed as inhibition of mycelium growth measured over 5 days; type: functional, organism-based; details: 05-221, 120 h
[18] = system: Botrytis cinerea; assay: Antifungal activity against HydR3 deficient Botrytis cinerea 453 harboring TELerg F412I mutant at 1 ug/ml relative to wild-type; type: functional, organism-based; method in brief: as §1
[19] = system: Botrytis cinerea; assay: Antifungal activity against moderately to slightly fenhexamid-resistant Botrytis cinerea 05-1.27 assessed as inhibition of mycelium growth measured over 5 days; type: functional, organism-based; details: 05-1.27, 120 h
[20] = system: Botrytis cinerea; assay: Antifungal activity against highly fenhexamid-resistant Botrytis cinerea MK3-36 assessed as inhibition of germ tube elongation after 24 hrs; type: functional, organism-based; details: MK3-36, 24 h
[21] = system: Botrytis cinerea; assay: Antifungal activity against moderately to slightly fenhexamid-resistant Botrytis cinerea 286 assessed as inhibition of germ tube elongation after 24 hrs; type: functional, organism-based; details: Botrytis cinerea, 286, 24 h
[22] = system: Botrytis cinerea; assay: Antifungal activity against moderately to slightly fenhexamid-resistant Botrytis cinerea 05-1.27 assessed as inhibition of germ tube elongation after 24 hrs; type: functional, organism-based; details: 05-1.27, 24 h
[23] = system: Botrytis cinerea; assay: Antifungal activity against moderately to slightly fenhexamid-resistant Botrytis cinerea 286 assessed as inhibition of mycelium growth measured over 5 days; type: functional, organism-based; details: Botrytis cinerea, 286, 120 h
[24] = system: Botrytis cinerea; assay: Antifungal activity against highly fenhexamid-resistant Botrytis cinerea 179 assessed as inhibition of germ tube elongation after 24 hrs; type: functional, organism-based; details: Botrytis cinerea, 179, 24 h
[25] = system: Botrytis cinerea; assay: Antifungal activity against highly fenhexamid-resistant Botrytis cinerea 264 assessed as inhibition of germ tube elongation after 24 hrs; type: functional, organism-based; details: Botrytis cinerea, 264, 24 h
[26] = system: Botrytis cinerea; assay: Antifungal activity against HydR3 deficient Botrytis cinerea 453 harboring TELerg N369D mutant at 5 ug/ml relative to wild-type; type: functional, organism-based; method in brief: as §1
[27] = system: Botrytis cinerea; assay: Antifungal activity against moderately to slightly fenhexamid-resistant Botrytis cinerea 453b assessed as inhibition of mycelium growth measured over 5 days; type: functional, organism-based; details: 120 h
[28] = system: Botrytis cinerea; assay: Antifungal activity against highly fenhexamid-resistant Botrytis cinerea 379b assessed as inhibition of mycelium growth measured over 5 days; type: functional, organism-based; details: 120 h
[29] = system: Botrytis cinerea; assay: Antifungal activity against highly fenhexamid-resistant Botrytis cinerea 179 assessed as inhibition of mycelium growth measured over 5 days; type: functional, organism-based; details: Botrytis cinerea, 179, 120 h
[30] = system: Botrytis cinerea; assay: Antifungal activity against moderately to slightly fenhexamid-resistant Botrytis cinerea 202 assessed as inhibition of germ tube elongation after 24 hrs; type: functional, organism-based; details: Botrytis cinerea, 202, 24 h
[31] = system: Botrytis cinerea; assay: Antifungal activity against highly fenhexamid-resistant Botrytis cinerea 312 assessed as inhibition of mycelium growth measured over 5 days; type: functional, organism-based; details: Botrytis cinerea, 312, 120 h
[32] = system: Botrytis cinerea; assay: Antifungal activity against highly fenhexamid-resistant Botrytis cinerea 05-PV Reims assessed as inhibition of mycelium growth measured over 5 days; type: functional, organism-based; details: 120 h
[33] = system: Botrytis cinerea; assay: Antifungal activity against Botrytis cinerea B05.10 harboring TELerg F412S mutant assessed as appearance of mycelium growth up to 20 ug/ml; type: functional
Method in brief: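 B05.10 transformants carrying the erg27 allele on the pFTELerg plasmid were grown on rich medium with hygromycin B until conidiation. Spores were spread on YSS (synthetic complete) medium with 50 µg ml–1 hygromycin B and fenhexamid at 1 to 20 µg ml–1. After 7 days at 21°C, spores developing mycelium were scored under the microscope.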

[34] = system: Botrytis cinerea; assay: Antifungal activity against highly fenhexamid-resistant Botrytis cinerea 379a assessed as inhibition of germ tube elongation after 24 hrs; type: functional, organism-based
[35] = system: Botrytis cinerea; assay: Antifungal activity against moderately to slightly fenhexamid-resistant Botrytis cinerea 365 assessed as inhibition of mycelium growth measured over 5 days; type: functional, organism-based; details: Botrytis cinerea, 365, 120 h
[36] = system: Botrytis cinerea; assay: Antifungal activity against moderately to slightly fenhexamid-resistant Botrytis cinerea 221 assessed as inhibition of germ tube elongation after 24 hrs; type: functional, organism-based; details: Botrytis cinerea, 221, 24 h
[37] = system: Botrytis cinerea; assay: Antifungal activity against highly fenhexamid-resistant Botrytis cinerea MK3-9 assessed as inhibition of germ tube elongation after 24 hrs; type: functional, organism-based; details: MK3-9, 24 h
[38] = system: Botrytis cinerea; assay: Antifungal activity against highly fenhexamid-resistant Botrytis cinerea 379b assessed as inhibition of germ tube elongation after 24 hrs; type: functional, organism-based
[39] = system: Botrytis cinerea; assay: Antifungal activity against highly fenhexamid-resistant Botrytis cinerea 440b assessed as inhibition of germ tube elongation after 24 hrs; type: functional, organism-based

**Q.** `CC1(C(=O)Nc2ccc(O)c(Cl)c2Cl)CCCCC1` [FENHEXAMID] was tested. Which EC50 [1] did it give?
**A.** Its EC50 is < 0.1 µg/mL.

**Q.** What about the Activity [2] of the same compound?
**A.** Its Activity is “inactive”.

**Q.** And the EC50 [3]?
**A.** The EC50 was 2 µg/mL (≈ 6.62 µM).

**Q.** And the EC50 [4]?
**A.** Its EC50 is > 10 µg/mL.

**Q.** And the EC50 [5]?
**A.** The EC50 was 2.5 µg/mL (≈ 8.27 µM).

**Q.** And the EC50 [6]?
**A.** The EC50 was > 10 µg/mL.

**Q.** And the EC50 [7]?
**A.** The EC50 was 1.5 µg/mL (≈ 4.96 µM).

**Q.** And the EC50 [8]?
**A.** Its EC50 is 10 µg/mL (≈ 33.1 µM).

**Q.** What about the Activity [9] of the same compound?
**A.** The Activity was “inactive”.

**Q.** What about the EC50 [10] of the same compound?
**A.** The EC50 was > 10 µg/mL.

**Q.** What about the EC50 [11] of the same compound?
**A.** Its EC50 is 5 µg/mL (≈ 16.5 µM).

**Q.** And the EC50 [12]?
**A.** The EC50 was 0.2 µg/mL (≈ 0.662 µM).

**Q.** And the EC50 [13]?
**A.** Its EC50 is > 10 µg/mL.

**Q.** And the EC50 [14]?
**A.** The EC50 was < 0.1 µg/mL.

**Q.** And the EC50 [15]?
**A.** Its EC50 is 0.2 µg/mL (≈ 0.662 µM).

**Q.** What about the EC50 [16] of the same compound?
**A.** Its EC50 is 3 µg/mL (≈ 9.93 µM).

**Q.** And the EC50 [17]?
**A.** The EC50 was 7 µg/mL (≈ 23.2 µM).

**Q.** And the Activity [18]?
**A.** The Activity was “inactive”.

**Q.** What about the EC50 [19] of the same compound?
**A.** The EC50 was 0.2 µg/mL (≈ 0.662 µM).

**Q.** And the EC50 [20]?
**A.** Its EC50 is > 5 µg/mL.

**Q.** What about the EC50 [21] of the same compound?
**A.** The EC50 was 4 µg/mL (≈ 13.2 µM).

**Q.** What about the EC50 [22] of the same compound?
**A.** The EC50 was 2.5 µg/mL (≈ 8.27 µM).

**Q.** What about the EC50 [23] of the same compound?
**A.** Its EC50 is 1.5 µg/mL (≈ 4.96 µM).

**Q.** What about the EC50 [24] of the same compound?
**A.** Its EC50 is > 10 µg/mL.

**Q.** What about the EC50 [25] of the same compound?
**A.** The EC50 was > 10 µg/mL.

**Q.** And the Activity [26]?
**A.** The Activity was “inactive”.

**Q.** What about the EC50 [27] of the same compound?
**A.** The EC50 was 1.5 µg/mL (≈ 4.96 µM).

**Q.** What about the EC50 [28] of the same compound?
**A.** The EC50 was > 10 µg/mL.

**Q.** And the EC50 [29]?
**A.** Its EC50 is > 10 µg/mL.

**Q.** What about the EC50 [30] of the same compound?
**A.** Its EC50 is 2 µg/mL (≈ 6.62 µM).

**Q.** And the EC50 [31]?
**A.** The EC50 was > 10 µg/mL.

**Q.** What about the EC50 [32] of the same compound?
**A.** The EC50 was > 10 µg/mL.

**Q.** And the Activity [33]?
**A.** The Activity was 10%.

**Q.** What about the EC50 [34] of the same compound?
**A.** The EC50 was > 10 µg/mL.

**Q.** And the EC50 [35]?
**A.** The EC50 was 0.3 µg/mL (≈ 0.993 µM).

**Q.** What about the EC50 [36] of the same compound?
**A.** Its EC50 is 0.5 µg/mL (≈ 1.65 µM).

**Q.** And the EC50 [37]?
**A.** Its EC50 is > 5 µg/mL.

**Q.** What about the EC50 [38] of the same compound?
**A.** Its EC50 is > 10 µg/mL.

**Q.** And the EC50 [39]?
**A.** Its EC50 is > 10 µg/mL.
